≈ marks a conversion by molar mass, not a printed value.
Assays:
[1] = test system: Plasmodium falciparum (NF54); assay: Antimalarial activity against chloroquine-sensitive Plasmodium falciparum NF54
[2] = Induction of heme alkylation measured within 30 seconds by visible spectrophotometry; parameters: concentration or dose not given beside the values
Plasmodium berghei = assay: Antimalarial activity as reduced parasitaemia after 3 days against Plasmodium berghei infected NMRI mice (Mus musculus) at 100 mg/kg peroral dose; assay type: functional; parameters: scale not given: the % may be the effect or the level left; settings: route oral
How it was run: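 Groups of three P. berghei-infected NMRI mice were dosed orally one day post-infection at 100 mg/kg. Compounds were dissolved or suspended in 3% ethanol and 7% Tween 80.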

Plasmodium falciparum = assay: Antimalarial activity against chloroquine-resistant Plasmodium falciparum K1 […]; assay type: functional, organism-based

Row | SMILES | IC50 [1] [µg/mL] | Activity [2] [%] | Activity (Plasmodium berghei) [%] | IC50 (Plasmodium falciparum) [µg/mL]
1 | c1ccc([C@H]2CCOC3(OO2)C2CC4CC(C2)CC3C4)cc1 (stereo not given in full) | > 1 | 1 | – | –
2 | CC(C)(N)CNC(=O)C[C@H]1CC[C@]2(CC1)OO[C@]1(O2)C2CC3CC(C2)CC1C3 | – | 83 | – | –
3 | C1CCC2(CC1)OOC1(O2)C2CC3CC(C2)CC1C3 (stereo not given) | 0.0014 (≈ 0.0053 µM) | 86 | >99.99 | –
4 | C[C@@]1(c2ccccc2)OOC2(O1)C1CC3CC(C1)CC2C3 (stereo not given in full) | 0.0034 (≈ 0.0119 µM) | 67 | 99 | 0.0029 (≈ 0.0101 µM)
5 | c1ccc([C@@H]2OOC3(O2)C2CC4CC(C2)CC3C4)cc1 (stereo not given in full) | > 1 | 50 | 25 | 0.4 (≈ 1.47 µM)
6 | c1ccc([C@H]2COC3(OO2)C2CC4CC(C2)CC3C4)cc1 (stereo not given in full) | 0.019 (≈ 0.0663 µM) | 55 | 96 | 0.0091 (≈ 0.0318 µM)
7 | C1CCC2(CC1)COC1(OO2)C2CC3CC(C2)CC1C3 (stereo not given) | 0.044 (≈ 0.158 µM) | 45 | 0 | 0.054 (≈ 0.194 µM)
8 | C[C@@H]1CC[C@H]2[C@@H](C)C(=O)O[C@@H]3O[C@@]4(C)CC[C@@H]1[C@]32OO4 [ARTEMISININ] | 0.0028 (≈ 0.00992 µM) | – | 98 | –
9 | C[C@]1(c2ccccc2)COC2(OO1)C1CC3CC(C1)CC2C3 (stereo not given in full) | 0.022 (≈ 0.0732 µM) | – | 0 | 0.019 (≈ 0.0632 µM)
10 | C1CC[C@]2(CC1)CCO[C@]1(OO2)C2CC3CC(C2)CC1C3 | > 1 | 25 | 0 | –
